Laboratory results as given in ChEMBL document CHEMBL4270616, “Asymmetrical meta-methoxylated diarylpentanoids: Rational design, synthesis and anti-cancer evaluation in-vitro” (Eur J Med Chem, 2018).

Assays:
SW-620 [1] = assay: Induction of ROS generation in human SW620 cells after 12 hrs by DCFDA staining based flow cytometry; format: functional, cell-based
In short: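 SW620 cells (2×10^5/well) adhered overnight and were loaded with 10 μM DCFDA in medium for 1 h, then washed twice with PBS. Compound exposure followed at several concentrations for 12 h, with untreated and hydrogen peroxide-treated controls. Harvested cells were resuspended in PBS and DCF fluorescence read by flow cytometry at ex 488/em 525 nm.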

SW-620 [2] = assay: Anticlonogenic activity against human SW620 cells assessed as colony formation at 1.25 uM after 10 days by crystal violet staining based imaging analysis (reference value: 100%); format: functional
In short: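 SW620 cells seeded at 1000 cells/well in DMEM, left overnight at 37°C, 5% CO2, then exposed to compound for ten days with drug-containing medium renewed every three days. Cells were PBS-washed, fixed in 4% paraformaldehyde for 15 min, stained with 0.5% (w/v) crystal violet for 10 min, air-dried, photographed, and colonies quantified by image analysis.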

SW-620 [3] = assay: Induction of apoptosis in human SW620 cells assessed as necrotic cells at 1.25 uM after 24 hrs by Annexin V-FITC/propidium iodide staining based flow cytometry (reference value: 0.15%); format: functional
SW-620 [4] = assay: Induction of apoptosis in human SW620 cells assessed as early apoptotic cells at 1.25 uM after 72 hrs by Annexin V-FITC/propidium iodide staining based flow cytometry (reference value: 2.1%); format: functional
SW-620 [5] = assay: Cell cycle arrest in human SW620 cells assessed as decrease in G0/G1 phase after 24 hrs by propidium iodide staining based flow cytometry; format: functional
SW-620 [6] = assay: Induction of apoptosis in human SW620 cells assessed as early apoptotic cells at 5 uM after 48 hrs by Annexin V-FITC/propidium iodide staining based flow cytometry (reference value: 2.75%); format: functional
SW-620 [7] = assay: Induction of apoptosis in human SW620 cells assessed as necrotic cells at 2.5 uM after 72 hrs by Annexin V-FITC/propidium iodide staining based flow cytometry (reference value: 0.27%); format: functional
SW-620 [8] = assay: Induction of apoptosis in human SW620 cells assessed as early apoptotic cells at 10 uM after 72 hrs by Annexin V-FITC/propidium iodide staining based flow cytometry (reference value: 2.1%); format: functional
SW-620 [9] = assay: Induction of apoptosis in human SW620 cells assessed as necrotic cells at 5 uM after 72 hrs by Annexin V-FITC/propidium iodide staining based flow cytometry (reference value: 0.27%); format: functional
SW-620 [10] = assay: Induction of apoptosis in human SW620 cells assessed as live cells at 2.5 uM after 24 hrs by Annexin V-FITC/propidium iodide staining based flow cytometry (reference value: 97.03%); format: functional
[11] = Cytotoxicity against human EJ28 cells assessed as inhibition of cell proliferation at 20 uM after 72 hrs by MTT assay relative to control; format: functional; conditions: EJ-28, 72 h
In short: (§1)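 Single-concentration screen at 20 μM with 72 h exposure in DMEM with 10% FBS, final DMSO 0.1%. Read-out was MTT (5 mg/mL, 4 h, 37°C), DMSO solubilisation and absorbance at 570 nm, expressed as percent inhibition. Lines reaching a threshold percentage went on to IC50 determination.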

SW-620 [12] = assay: Induction of apoptosis in human SW620 cells assessed as early apoptotic cells at 1.25 uM after 48 hrs by Annexin V-FITC/propidium iodide staining based flow cytometry (reference value: 2.75%); format: functional
SW-620 [13] = assay: Induction of apoptosis in human SW620 cells assessed as late apoptotic cells at 5 uM after 72 hrs by Annexin V-FITC/propidium iodide staining based flow cytometry (reference value: 0.29%); format: functional
SW-620 [14] = assay: Induction of apoptosis in human SW620 cells assessed as late apoptotic cells at 2.5 uM after 72 hrs by Annexin V-FITC/propidium iodide staining based flow cytometry (reference value: 0.29%); format: functional
SW-620 [15] = assay: Induction of apoptosis in human SW620 cells assessed as late apoptotic cells at 10 uM after 48 hrs by Annexin V-FITC/propidium iodide staining based flow cytometry (reference value: 0.2%); format: functional
SW-620 [16] = assay: Induction of apoptosis in human SW620 cells assessed as early apoptotic cells at 10 uM after 48 hrs by Annexin V-FITC/propidium iodide staining based flow cytometry (reference value: 2.75%); format: functional
SW-620 [17] = assay: Cytotoxicity against human SW620 cells after 72 hrs by MTT assay; format: functional, cell-based; conditions: SW-620, 72 h
In short: (§2)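 Tumour lines kept in DMEM with 10% FBS and 1% penicillin/streptomycin at 37°C, 5% CO2. Seeded at 1500-5000 cells/well by doubling time and size, 24 h, then compound in DMSO-containing medium (final DMSO 0.1%) for 72 h. MTT (5 mg/mL) 4 h at 37°C, DMSO solubilisation, absorbance at 570 nm.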

SW-620 [18] = assay: Induction of apoptosis in human SW620 cells assessed as necrotic cells at 2.5 uM after 48 hrs by Annexin V-FITC/propidium iodide staining based flow cytometry (reference value: 0.23%); format: functional
MCF7 [19] = assay: Cytotoxicity against human MCF7 cells assessed as inhibition of cell proliferation at 20 uM after 72 hrs by MTT assay relative to control; format: functional; conditions: MCF7, 72 h; in short: as §1
MCF7 [20] = assay: Cytotoxicity against human MCF7 cells after 72 hrs by MTT assay; format: functional, cell-based; conditions: MCF7, 72 h; in short: as §2
SW-620 [21] = assay: Induction of apoptosis in human SW620 cells assessed as late apoptotic cells at 1.25 uM after 72 hrs by Annexin V-FITC/propidium iodide staining based flow cytometry (reference value: 0.29%); format: functional
SW-620 [22] = assay: Induction of apoptosis in human SW620 cells assessed as late apoptotic cells at 5 uM after 24 hrs by Annexin V-FITC/propidium iodide staining based flow cytometry (reference value: 0.43%); format: functional
SW-620 [23] = assay: Induction of apoptosis in human SW620 cells assessed as early apoptotic cells at 1.25 uM after 24 hrs by Annexin V-FITC/propidium iodide staining based flow cytometry (reference value: 2.35%); format: functional
SW-620 [24] = assay: Induction of apoptosis in human SW620 cells assessed as early apoptotic cells at 2.5 uM after 24 hrs by Annexin V-FITC/propidium iodide staining based flow cytometry (reference value: 2.35%); format: functional
SW-620 [25] = assay: Induction of apoptosis in human SW620 cells assessed as early apoptotic cells at 5 uM after 72 hrs by Annexin V-FITC/propidium iodide staining based flow cytometry (reference value: 2.1%); format: functional
SW-620 [26] = assay: Induction of apoptosis in human SW620 cells assessed as necrotic cells at 5 uM after 48 hrs by Annexin V-FITC/propidium iodide staining based flow cytometry (reference value: 0.23%); format: functional
SW-620 [27] = assay: Induction of apoptosis in human SW620 cells assessed as necrotic cells at 1.25 uM after 72 hrs by Annexin V-FITC/propidium iodide staining based flow cytometry (reference value: 0.27%); format: functional
SW-620 [28] = assay: Induction of apoptosis in human SW620 cells assessed as live cells at 5 uM after 72 hrs by Annexin V-FITC/propidium iodide staining based flow cytometry (reference value: 97.34%); format: functional
SW-620 [29] = assay: Induction of apoptosis in human SW620 cells assessed as necrotic cells at 5 uM after 24 hrs by Annexin V-FITC/propidium iodide staining based flow cytometry (reference value: 0.15%); format: functional

With `COc1ccc(/C=C2\CCC/C(=C\c3cc(OC)c(OC)c(OC)c3)C2=O)cc1OC` the Activity (SW-620 [1]) was “Dose-dependent effect”, the Activity (SW-620 [2]) was 0.5% and the Activity (SW-620 [3]) was 0.35%. For the same molecule, the Activity (SW-620 [4]) was 4.06%, the Activity (SW-620 [5]) was “Dose-dependent effect” and the Activity (SW-620 [6]) was 12%. It also gave an Activity (SW-620 [7]) of 1.36%, an Activity (SW-620 [8]) of 2.85% and an Activity (SW-620 [9]) of 0.33%. It also gave an Activity (SW-620 [10]) of 86.22%, an inhibition at 20 µM [11] of over 50% and an Activity (SW-620 [12]) of 6.01%. It also gave an Activity (SW-620 [13]) of 93%, an Activity (SW-620 [14]) of 17.24% and an Activity (SW-620 [15]) of 75.36%. For the same molecule, the Activity (SW-620 [16]) was 0.37%, the IC50 (SW-620 [17]) was 1.8 µM and the Activity (SW-620 [18]) was 0.55%. For the same molecule, the inhibition at 20 µM (MCF7 [19]) was over 50%, the IC50 (MCF7 [20]) was 1.6 µM and the Activity (SW-620 [21]) was 1.3%. The Activity (SW-620 [22]) was 0.35%, the Activity (SW-620 [23]) was 9.26% and the Activity (SW-620 [24]) was 12.47%. The Activity (SW-620 [25]) was 3.48%, the Activity (SW-620 [26]) was 1.55% and the Activity (SW-620 [27]) was 0.35%. It also gave an Activity (SW-620 [28]) of 3.13% and an Activity (SW-620 [29]) of 0.36%.

For `COc1ccc(/C=C2\CCC/C(=C\c3cccc(O)c3)C2=O)cc1OC`, the Activity (SW-620 [1]) was “Dose-dependent effect”, the Activity (SW-620 [2]) was 0.8% and the Activity (SW-620 [3]) was 0.17%. For the same molecule, the Activity (SW-620 [4]) was 5.22%, the Activity (SW-620 [5]) was “Dose-dependent effect” and the Activity (SW-620 [6]) was 12.04%. For the same molecule, the Activity (SW-620 [7]) was 0.78%, the Activity (SW-620 [8]) was 2.49% and the Activity (SW-620 [9]) was 1.23%. It also gave an Activity (SW-620 [10]) of 93.7%, an inhibition at 20 µM [11] of over 50% and an Activity (SW-620 [12]) of 4.11%. It also gave an Activity (SW-620 [13]) of 81.02%, an Activity (SW-620 [14]) of 4.57% and an Activity (SW-620 [15]) of 71.12%. The Activity (SW-620 [16]) was 9.84%, the IC50 (SW-620 [17]) was 1.9 µM and the Activity (SW-620 [18]) was 0.44%. The inhibition at 20 µM (MCF7 [19]) was over 50%, the IC50 (MCF7 [20]) was 2.9 µM and the Activity (SW-620 [21]) was 1.82%. For the same molecule, the Activity (SW-620 [22]) was 2.26%, the Activity (SW-620 [23]) was 4.33% and the Activity (SW-620 [24]) was 5.46%. It also gave an Activity (SW-620 [25]) of 10.2%, an Activity (SW-620 [26]) of 2.86% and an Activity (SW-620 [27]) of 0.63%. It also gave an Activity (SW-620 [28]) of 6.2% and an Activity (SW-620 [29]) of 0.35%.
